These results are taken from ChEMBL document CHEMBL1649209, “Improved murine model of malaria using Plasmodium falciparum competent strains and non-myelodepleted NOD-scid IL2Rgammanull mice engrafted with human erythrocytes” (2009).

The test system of assay [1] is Plasmodium falciparum. Description: Antimalarial activity against Plasmodium falciparum PfV1S0176/N10 infected in immunodeficient HM-IL2Rgamma null mouse after 7 days. In kind it is functional.
The test system of assay [2] is Plasmodium falciparum. Description: Antimalarial activity against Plasmodium falciparum Pf3D70087/N9 infected in immunodeficient HM-beta2 m null mouse after 7 days. In kind it is functional.
Assay [3] has as its system Plasmodium falciparum. The assay can be described thus: Antimalarial activity against Plasmodium falciparum Pf3D70087/N9 infected in immunodeficient HM-IL2Rgamma null mouse after 7 days. In kind it is functional. A digest of the protocol:
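Four-day test in female NOD-scid IL2Rγnull mice engrafted by daily i.p. injections of human erythrocytes. Mice were infected i.v. with 20 × 10^6 Pf3D70087/N9-infected hE, then randomized 3 days later (3/group) and dosed orally once daily for 4 days. Day-7 parasitemia was measured by SYTO-16/TER-119 flow cytometry relative to vehicle. ED90 came from a sigmoid dose-response fit.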

In assay [4] the test system is Plasmodium falciparum. The assay can be described thus: Antimalarial activity against Plasmodium falciparum Pf3D70087/N9 infected in immunodeficient HM-IL2Rgamma null mouse assessed as decreased parasitemia at 50 mg/kg, po for 4 days after 28 days. In kind it is functional, organism-based. The arrangement: dose 50 mg/kg. A digest of the protocol:
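Engrafted NOD-scid IL2Rγnull mice each carried about […] Pf3D70087/N9-infected hE. They were dosed orally at 50 mg/kg once daily for four consecutive days. Peripheral blood was checked for parasites up to at least 28 days after treatment ended.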

Active and inactive are the calls of the source. The rule behind the calls is not given here.

On to `Cc1[nH]c(CO)c(-c2ccc(Oc3ccc(OC(F)(F)F)cc3)cc2)c(=O)c1Cl`, for which the values for the ED90 in the assay with Plasmodium falciparum [1], in the assay on Plasmodium falciparum [2] and in the assay on Plasmodium falciparum [3] were <1 mg/kg, 0.6 mg/kg and 0.6 mg/kg, respectively.
Consider `C[C@H]1[C@H](OC(=O)CCC(=O)O)O[C@@H]2O[C@@]3(C)CC[C@H]4[C@H](C)CC[C@@H]1[C@@]24OO3` [ARTESUNATE], for which the ED90 with Plasmodium falciparum [1] was <20 mg/kg; with Plasmodium falciparum [2], 12.7 mg/kg; in the assay with Plasmodium falciparum [3], 12.9 mg/kg.
Consider `CCN(CC)CCCC(C)Nc1ccnc2cc(Cl)ccc12` (stereo not drawn) [CHLOROQUINE], for which the ED90 with Plasmodium falciparum [1] is >50 mg/kg; in the assay on Plasmodium falciparum [2], 4.4 mg/kg; in the assay on Plasmodium falciparum [3], 4.9 mg/kg. The result with Plasmodium falciparum [4] was Active.
For the molecule `CCc1nc(N)nc(N)c1-c1ccc(Cl)cc1` [PYRIMETHAMINE], the ED90 in the assay with Plasmodium falciparum [1] is >50 mg/kg; in the assay with Plasmodium falciparum [2] it was 0.9 mg/kg; in the assay on Plasmodium falciparum [3], 0.5 mg/kg.
